Measured values from ChEMBL document CHEMBL5500387, “Design, synthesis of combretastatin A-4 piperazine derivatives as potential antitumor agents by inhibiting tubulin polymerization and inducing autophagy in HCT116 cells” (Eur J Med Chem, 2024).

Assays:
[1] = Octanol-water partition coefficient, log P of the compound at pH 7.4 at 4 mg measured after 24 hrs by liquid chromatography; type: physicochemical
How it was run: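 4 mg of compound was dissolved in 1 mL water-saturated n-octanol and held 24 h at room temperature, then centrifuged. The supernatant was mixed with an equal volume of octanol-saturated water, stood 24 h, centrifuged and the phases separated. Phase concentrations were measured by LC standard curves. log P = log(C_octanol/C_water). At least three independent runs.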

[2] = system: A549; assay: Cytotoxicity against human A549 cells assessed as inhibition of cell proliferation measured after 72 hrs by CCK-8 assay; type: functional, cell-based; details: A549, 72 h
How it was run: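 Cells seeded at 2×10^3 per well and grown overnight in 10% FBS medium: HCT116 in McCoy's 5A, A549 and AGS in F-12K, SK-MES-1 in DMEM. Compounds added at varied concentrations with 0.1% DMSO control, 72 h at 37 °C. 10% CCK-8 for 2 h, then A450 read. Survival = (As−Ab)/(Ac−Ab)×100%. IC50 from curve fitting.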

[3] = Cytotoxicity against human NCM460 cells assessed as inhibition of cell proliferation measured after 72 hrs by CCK-8 assay; type: toxicity, cell-based
How it was run: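 NCM460 normal colonic epithelial cells seeded at 2×10^3 cells/well and grown overnight in RPMI-1640 with 10% FBS. Compounds added at a range of concentrations, 0.1% DMSO as negative control, 72 h at 37 °C. Read-out by CCK-8 (10%, 2 h) at 450 nm. Survival = (As−Ab)/(Ac−Ab)×100%; IC50 taken as concentration giving 50% inhibition of proliferation.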

[4] = Selectivity index, ratio of IC50 for human NCM460 cells to IC50 for human HCT-116 cells; type: toxicity; details: NCM460 cells and HCT-116 cells, read-out: Ratio IC50
How it was run: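 The selectivity index is IC50 in NCM460 normal colonic epithelial cells (RPMI-1640, 10% FBS) divided by IC50 in HCT116. Both were measured by 72 h CCK-8 viability at 2×10^3 cells/well with A450 read-out.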

[5] = system: HCT-116; assay: Inhibition of cell migration in human HCT-116 cells measured after 24 hrs by crystal violet staining based fluorescent inverted microscopic analysis; type: functional; details: dose 0.1-0.3 µM
How it was run: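 Uncoated Transwell inserts were seeded with HCT116 cells (1×10^4) in the upper chamber, with complete medium below. Treated 24 h at 37 °C, 5% CO2, with 0.1, 0.2 or 0.3 μM or 0.1% DMSO. Fixed with 4% paraformaldehyde, stained with 0.1% crystal violet, migrated cells imaged and counted. At least three replicates.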

[6] = system: HCT-116; assay: Inhibition of cell invasion in human HCT-116 cells measured after 48 hrs by crystal violet staining based fluorescent inverted microscopic analysis; type: functional; details: dose 0.1-0.3 µM
How it was run: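 Transwell inserts were coated with Matrigel (1:3 in serum-free medium). HCT116 cells (1×10^4) in serum-free medium went in the upper chamber, with complete medium as stimulus. Treated with 0.1, 0.2 or 0.3 μM or 0.1% DMSO for 48 h at 37 °C. Fixed in 4% paraformaldehyde, stained with 0.1% crystal violet, and imaged. Counts analysed by ImageJ. At least three replicates.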

[7] = system: HCT-116; assay: Induction of cell cycle arrest in human HCT-116 cells assessed as accumulation of cells at G0/G1 phase at 0.1 uM measured after 24 hrs by PI/RNase staining based flow cytometry analysis (reference value: 32.88%); type: functional
[8] = system: HCT-116; assay: Induction of cell cycle arrest in human HCT-116 cells assessed as accumulation of cells at S phase at 0.3 uM measured after 24 hrs by PI/RNase staining based flow cytometry analysis (reference value: 38.29%); type: functional
[9] = system: HCT-116; assay: Induction of cell cycle arrest at G2/M phase in human HCT-116 cells assessed as reduction in Cdc-2 protein expression measured after 48 hrs by Western blot analysis; type: functional, cell-based; details: dose 0.1-0.3 µM
How it was run: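 HCT116 cells given 0.1, 0.2 or 0.3 μM for 48 h, with 0.1% DMSO control. Lysates run on SDS-PAGE and blotted to PVDF. Probed with anti-Cdc2 and anti-Cyclin B1 (1:1000), β-actin as loading control, HRP secondary, and chemiluminescence. Band quantities expressed relative to control set to 1. Three independent experiments.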

[10] = system: HCT-116; assay: Induction of autophagy in human HCT-116 cells assessed as increase in LC3-II protein expression measured after 24 hrs by Western blot analysis; type: functional, cell-based; details: dose 0.1-0.3 µM
How it was run: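 HCT116 cells exposed for 24 h to 0.1, 0.2 or 0.3 μM. Lysed on ice and protein measured by BCA. […] Milk-blocked, probed with anti-LC3A/B or anti-phospho-SQSTM1/p62 (1:1000) plus β-actin, then HRP anti-rabbit and chemiluminescence. Bands normalised to control set to 1. Three independent experiments.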

[11] = system: HCT-116; assay: Induction of autophagy in human HCT-116 cells transfected with mRFP-GFP-LC3 adenovirus assessed as increase in LC3 labeling by measuring increase in number of yellow dots measured after 24 hrs by immunofluorescence staining based confocal microscopic analysis; type: functional, cell-based; details: dose 0.1-0.3 µM
How it was run: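 HCT116 cells on glass slides were infected with mRFP-GFP-LC3 adenovirus at 50% confluence and incubated 24 h. They were then treated 24 h with 0.1–0.3 μM or 0.1% DMSO. Fixed in 4% paraformaldehyde, mounted with DAPI, and yellow LC3 puncta imaged by confocal microscopy.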

[12] = system: A549; assay: Induction of cell cycle arrest in human A549 cells assessed as accumulation of cells at G0/G1 phase at 0.1 uM measured after 24 hrs by PI/RNase staining based analysis (reference value: 41.91%); type: functional
[13] = system: A549; assay: Induction of cell cycle arrest in human A549 cells assessed as accumulation of cells at S phase at 0.2 uM measured after 24 hrs by PI/RNase staining based analysis (reference value: 24.95%); type: functional
[14] = system: A549; assay: Induction of cell cycle arrest in human A549 cells assessed as accumulation of cells at S phase at 0.3 uM measured after 24 hrs by PI/RNase staining based analysis (reference value: 24.95%); type: functional
[15] = system: A549; assay: Induction of cell cycle arrest in human A549 cells assessed as accumulation of cells at G2/M phase at 0.3 uM measured after 24 hrs by PI/RNase staining based analysis (reference value: 10.22%); type: functional
[16] = system: A549; assay: Induction of apoptosis in human A549 cells assessed as late apoptotic cells at 0.1 uM measured after 24 hrs by Annexin V-APC/PI staining based flow cytometry analysis (reference value: 0.86%); type: functional
[17] = system: A549; assay: Induction of apoptosis in human A549 cells assessed as dead cells at 0.1 uM measured after 24 hrs by Annexin V-APC/PI staining based flow cytometry analysis (reference value: 0.50%); type: functional
[18] = system: A549; assay: Induction of apoptosis in human A549 cells assessed as live cells at 0.2 uM measured after 24 hrs by Annexin V-APC/PI staining based flow cytometry analysis (reference value: 96.91%); type: functional
[19] = system: A549; assay: Induction of apoptosis in human A549 cells assessed as early apoptotic cells at 0.3 uM measured after 24 hrs by Annexin V-APC/PI staining based flow cytometry analysis (reference value: 1.73%); type: functional

SMILES: COc1ccc(/C=C(/C(=O)N2CCN(c3ccc(C)cc3)CC2)c2cc(OC)c(OC)c(OC)c2)cc1O
- logD at 24 h [1]: -0.013
- IC50 [2]: 253 nM
- IC50 at 72 h [3]: 1090 nM
- selectivity ratio [4]: 4.8
- inhibition [5]: Dose-Dependent Effect
- inhibition [6]: Dose-Dependent Effect
- Activity [7]: 34.26%
- Activity [8]: 6.31%
- Activity [9]: Dose-Dependent Effect
- Activity [10]: Dose-Dependent Effect
- Activity [11]: Dose-Dependent Effect
- Activity [12]: 69.3%
- Activity [13]: 13.76%
- Activity [14]: 7.17%
- Activity [15]: 5.65%
- Activity [16]: 2.78%
- Activity [17]: 0.83%
- Activity [18]: 76.79%
- Activity [19]: 21.09%
